High-throughput results (PubChem)
This is a sample that favours compounds with a hit; in the whole collection about 3.6% have one here.
NadD inh – inhibitors of Staphylococcus aureus NadD | AID 602399 | inhibition, % at 20 µM | actives 0.78% (n = 360,000) | purified NadD enzyme, colorimetric absorbance read-out; in the data active = inhibition above about 26%
GRIN3A LBD mod – modulates the human NR3A ligand-binding domain; AID 1259313; actives 2.5% (n = 340,000); Tm shift relative to glycine control, % at 25 µM; NR3A LBD differential scanning fluorimetry, Tm shift; 0% = protein alone, 100% = glycine-bound protein;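 active = melting temperature shift of at least 10% of the positive control shift, at one fixed dose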
UCH37 DUB inh – human UCH37 deubiquitinating enzyme inhibition | Q9Y5K5 | purified proteasome/UCH37, Ub-AMC cleavage fluorescence | inhibition, % (no concentration beside the values) | actives 0.33% (n = 330,000) | AID 588478;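 active = mean inhibition over replicate wells above about 20%, limit read from the data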;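 note: 0% = compound-free wells with enzyme and 100% = wells lacking proteasome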
Target sequence (Q9Y5K5 whole entry, looked up): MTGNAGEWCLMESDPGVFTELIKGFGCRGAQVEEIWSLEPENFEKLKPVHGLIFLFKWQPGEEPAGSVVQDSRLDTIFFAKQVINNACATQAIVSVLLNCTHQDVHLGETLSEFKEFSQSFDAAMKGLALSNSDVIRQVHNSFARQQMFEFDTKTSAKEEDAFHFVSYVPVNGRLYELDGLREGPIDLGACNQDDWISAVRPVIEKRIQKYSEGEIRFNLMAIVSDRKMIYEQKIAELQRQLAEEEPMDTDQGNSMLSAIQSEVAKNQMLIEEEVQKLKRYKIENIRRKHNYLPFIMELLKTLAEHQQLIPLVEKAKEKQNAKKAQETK
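Assay system: Proteasome-bound UCH37. Buffer or medium: pH 7.4 Tris-HCl (50 mM) with ovalbumin, ATP-MgCl2, DTT. Incubation: 30 min preincubation with enzyme, 25 min cleavage at room temperature. Measured by: fluorescence, ex 355 nm, em 460 nm. Read-out basis: percent inhibition. Control set: wells without proteasome as full block, compound-free enzyme plus substrate as uninhibited.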
ATG4B inhibitor – ATG4B (human) cysteine protease inhibition; Q9Y4P1; ATG4B cleavage of LC3-PLA2, NBD-HPC fluorescence, 1 h; inhibition, % at 8.33 µM; actives 0.51% (n = 340,000); in the data active = inhibition above about 40%
SENP1 inh – blocks the human SENP1 SUMO protease catalytic domain; Q9P0U3; recombinant SENP1 catalytic domain, CyPet-SUMO1-YPet FRET cleavage; inhibition, % at 10 µM; actives 0.21% (n = 360,000);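 active = inhibition at least 30% at 10 µM, raw YFP signal under a set limit, fluorescence ratio 0.5 to 1.5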;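 note: 0% = enzyme with DMSO and 100% = no enzyme wells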
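Assay system – human recombinant His6-tagged SENP1 catalytic domain enzyme · Input – SENP1 enzyme, 20 pM final · Buffer or medium – Tris pH 8 buffer plus EDTA, NaCl, BME, BSA, NP40, catalase · Schedule – 50 min reaction at room temperature · Technique – FRET read of cyan and yellow fluorescence · Control set – no-enzyme wells low, DMSO-plus-enzyme wells high control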
The depositor's hits bear a star; x = no result shown.

SMILES	NadD inh	GRIN3A LBD mod	UCH37 DUB inh	ATG4B inhibitor	SENP1 inh
Cc1ccc(/C=C2\C(=O)NC(=S)N(c3cccc(F)c3)C2=O)o1	7.1	-1.8	1.1	17.2	-21.3
NC(=NCCCC(NC(=O)CNC(=O)c1ccccc1)C(=O)O)N[N+](=O)[O-] (stereo unspecified)	x	x	3.7	x	x
C#C[C@@]1(O)CCC2C3CCC4=CC(=NOCC(=O)NC(C(=O)NC(CC(C)C)C(=O)O)C(C)C)CC[C@]4(C)C3CC[C@@]21C (stereo partly specified)	x	x	1.2	x	x
CCC12CN3CCN(CC(C3)C1=NNC(N)=O)C2	x	x	-1.0	x	x
CNc1ccc2oc(C[C@H]3O[C@@]4(CC[C@H]3C)O[C@H]([C@H](C)C(=O)c3ccc[nH]3)[C@H](C)C[C@H]4C)nc2c1C(=O)O	58.9*	0.0	-9.6	-4.8	-113.6
C=CCN1C(=O)/C(=C\c2ccc(N3CCOCC3)o2)C(=O)NC1=S	-3.4	0.2	17.1	-9.8	40.0*
ON=Cc1c[nH]c2ccccc12	x	x	2.7	x	x
CN1CCN(c2ccc(S(=O)(=O)C(F)(F)F)cc2[N+](=O)[O-])CC1	-1.3	15.3*	1.5	0.6	2.1
CCN1C[C@]2(C)CC[C@H](OC)C34C2[C@H](OC(C)=O)[C@@]2(OCO[C@@]25C[C@H](OC)[C@H]2C[C@]3(O)C5[C@H]2OC)[C@@H]14	x	x	1.0	x	x
O=C1NC(=O)N(CCc2ccc(F)cc2)C(=O)/C1=C\C=C\c1ccccc1	36.0*	-3.2	7.8	-0.2	-14.6
O=C(CSC1c2ccccc2-c2ccccc21)NN=Cc1ccccc1O	x	x	-4.1	x	x
CC(=O)C1CCC2C3CCC4CC(O)CCC4(C)C3CCC12C (stereo unspecified)	-2.4	14.3*	4.6	-8.0	-1.6
CC(C)=CCc1c(O)cc2c(c1O)C(=O)CC(c1ccc(O)cc1)O2 (stereo unspecified)	-0.1	26.3*	2.8	-22.6	1.3
CC12CC[C@H]3[C@@H](CCC4(O)C[C@H](O)CCC34C=NNC(=O)c3ccccc3F)C1(O)CCC2C1=CC(=O)OC1 (stereo partly specified)	x	x	1.4	x	x
CN1C(=O)/C(=C\c2ccc(N3CCCCCC3)cc2)C(=O)NC1=S	23.3	3.9	5.3	-4.9	-20.7
CN1C(=O)/C(=C/c2ccc(N3CCCCCC3)o2)C(=O)NC1=S	4.1	-0.1	17.6	7.4	81.4*
NC(=NN=Cc1ccc(-c2ccc(O)c(C(=O)O)c2)o1)N[N+](=O)[O-]	x	x	21.9*	x	x
NC(=N[N+](=O)[O-])N1CCN(C(=O)c2ccccc2)CC1	x	x	2.5	x	x
COc1cc(Br)cc(CN2CCN(C)CC2)c1O	-3.7	11.1*	0.3	-6.7	1.6
CC1Oc2cc3c(-c4c(O)cc(O)c5c(O)c6c(cc45)OC(C)C(C)C6=O)c(O)cc(O)c3c(O)c2C(=O)C1C (stereo unspecified)	36.5*	17.5*	39.8*	25.8	65.2*
CN1CCN(c2nc(N)c(Br)c(Cl)n2)CC1	-6.2	13.5*	3.4	0.0	0.2
CN1CCN(c2ccc(/C=C3\C(=O)NC(=S)N(c4cccc(Br)c4)C3=O)o2)CC1	9.6	0.6	21.1*	-8.2	25.1
CN1C(=O)/C(=C\c2ccc(N3CCCCC3)o2)C(=O)NC1=S	-2.1	-0.9	21.8*	2.3	87.8*
OCCNc1c2c(nc3ccccc13)CCCC2	0.4	11.7*	8.9	5.5	1.9
C[C@]12CCC3C(CCC4=CC(=NOCC(=O)NC(CCC(=O)O)C(=O)O)CC[C@@]43C)C1CCC2O (stereo partly specified)	x	x	3.9	x	x
CC[C@H](C)/C=C(C)/C=C/C1=CC2=C(Cl)C(=O)[C@@](C)(OC(C)=O)C(=O)C2=CO1	2.7	-1.8	x	66.6*	-1.4
FC(F)(F)C(=NP(=S)(N1CCOCC1)N1CCOCC1)N1CCOCC1	x	x	-1.8	x	x
CCCCC(=NO)c1c[nH]c2ccccc12	x	x	3.1	x	x
CN1CCN(c2ccc(S(C)(=O)=O)cc2[N+](=O)[O-])CC1	3.5	-3.4	4.1	3.0	0.5
O=C(c1cc(C(=O)NCc2ccc(Cl)cc2)c(=O)n(Cc2ccc(Cl)cc2)c1)c1cc(F)ccc1O	19.3	18.0*	3.4	-2.7	-0.8
